Laboratory results published in ChEMBL document CHEMBL3244429, “Antischistosomal effects of 5-(2,4,5-trichlorophenyl)hydantoin and related compounds” (J Med Chem, 1977).

Tests used:
Type in all cases: functional
[1] = tested on: Schistosoma mansoni; test: Antischistosomal activity against Schistosoma mansoni Puerto Rican infected mouse assessed as reduction in live schistosomes at 314 mg/kg/day, through diet for 14 days; conditions: 336 h
How it was run: (§1)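 Mice carrying a Puerto Rican strain of S. mansoni received drug mixed into a powdered diet for 14 days, with dose expressed as mg/kg per day. The read-out was the reduction in live schistosomes in the infected mice.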

[2] = tested on: Schistosoma mansoni; test: Antischistosomal activity against Schistosoma mansoni Puerto Rican infected mouse assessed as infected mouse at 314 mg/kg/day, through diet for 14 days; how it was run: as §1
[3] = tested on: Schistosoma mansoni; test: Antischistosomal activity against Schistosoma mansoni Puerto Rican infected mouse assessed as reduction in live schistosomes at 265 mg/kg/day, through diet for 14 days; conditions: 336 h; how it was run: as §1
[4] = tested on: Schistosoma mansoni; test: Antischistosomal activity against Schistosoma mansoni Puerto Rican infected mouse assessed as infected mouse at 265 mg/kg/day, through diet for 14 days; how it was run: as §1
[5] = tested on: Schistosoma mansoni; test: Antischistosomal activity against Schistosoma mansoni Puerto Rican infected mouse assessed as infected mouse at 100 mg/kg/day, through gavage for 10 days
[6] = tested on: Schistosoma mansoni; test: Antischistosomal activity against Schistosoma mansoni Puerto Rican infected mouse assessed as reduction in live schistosomes at 100 mg/kg/day, through gavage for 10 days; conditions: po, 240 h
[7] = tested on: Schistosoma mansoni; test: Antischistosomal activity against Schistosoma mansoni Puerto Rican infected mouse assessed as reduction in live schistosomes at 269 mg/kg/day, through diet for 14 days; conditions: 336 h; how it was run: as §1
[8] = tested on: Schistosoma mansoni; test: Antischistosomal activity against Schistosoma mansoni Puerto Rican infected mouse assessed as infected mouse at 200 mg/kg/day, through gavage for 5 days
[9] = tested on: Schistosoma mansoni; test: Antischistosomal activity against Schistosoma mansoni Puerto Rican infected mouse assessed as infected mouse at 269 mg/kg/day, through diet for 14 days; how it was run: as §1
[10] = tested on: Schistosoma mansoni; test: Antischistosomal activity against Schistosoma mansoni Puerto Rican infected mouse assessed as reduction in live schistosomes at 200 mg/kg/day, through gavage for 5 days; conditions: po, 120 h
[11] = tested on: Schistosoma mansoni; test: Antischistosomal activity against Schistosoma mansoni Puerto Rican infected mouse assessed as reduction in live schistosomes at 347 mg/kg/day, through diet for 14 days; conditions: 336 h; how it was run: as §1
[12] = tested on: Schistosoma mansoni; test: Antischistosomal activity against Schistosoma mansoni Puerto Rican infected mouse assessed as infected mouse at 347 mg/kg/day, through diet for 14 days; how it was run: as §1
[13] = tested on: Schistosoma mansoni; test: Antischistosomal activity against Schistosoma mansoni Puerto Rican infected mouse assessed as infected mouse at 297 mg/kg/day, through diet for 14 days; how it was run: as §1
[14] = tested on: Schistosoma mansoni; test: Antischistosomal activity against Schistosoma mansoni Puerto Rican infected mouse assessed as reduction in live schistosomes at 297 mg/kg/day, through diet for 14 days; conditions: 336 h; how it was run: as §1
[15] = tested on: Schistosoma mansoni; test: Antischistosomal activity against Schistosoma mansoni Puerto Rican infected mouse assessed as infected mouse at 336 mg/kg/day, through diet for 14 days; how it was run: as §1
[16] = tested on: Schistosoma mansoni; test: Antischistosomal activity against Schistosoma mansoni Puerto Rican infected mouse assessed as reduction in live schistosomes at 336 mg/kg/day, through diet for 14 days; conditions: 336 h; how it was run: as §1
[17] = tested on: Schistosoma mansoni; test: Antischistosomal activity against Schistosoma mansoni Puerto Rican infected mouse assessed as reduction in live schistosomes at 329 mg/kg/day, through diet for 14 days; conditions: 336 h; how it was run: as §1
[18] = tested on: Schistosoma mansoni; test: Antischistosomal activity against Schistosoma mansoni Puerto Rican infected mouse assessed as infected mouse at 329 mg/kg/day, through diet for 14 days; how it was run: as §1
[19] = tested on: Schistosoma mansoni; test: Antischistosomal activity against Schistosoma mansoni Puerto Rican infected mouse assessed as reduction in live schistosomes at 146 mg/kg/day, through diet for 14 days; conditions: 336 h; how it was run: as §1
[20] = tested on: Schistosoma mansoni; test: Antischistosomal activity against Schistosoma mansoni Puerto Rican infected mouse assessed as infected mouse at 146 mg/kg/day, through diet for 14 days; how it was run: as §1
[21] = tested on: Schistosoma mansoni; test: Antischistosomal activity against Schistosoma mansoni Puerto Rican infected mouse assessed as reduction in live schistosomes at 249 mg/kg/day, through diet for 14 days; conditions: 336 h; how it was run: as §1
[22] = tested on: Schistosoma mansoni; test: Antischistosomal activity against Schistosoma mansoni Puerto Rican infected mouse assessed as infected mouse at 249 mg/kg/day, through diet for 14 days; how it was run: as §1
[23] = tested on: Schistosoma mansoni; test: Antischistosomal activity against Schistosoma mansoni Puerto Rican infected mouse assessed as reduction in live schistosomes at 396 mg/kg/day, through diet for 14 days; conditions: 336 h; how it was run: as §1
[24] = tested on: Schistosoma mansoni; test: Antischistosomal activity against Schistosoma mansoni Puerto Rican infected mouse assessed as infected mouse at 396 mg/kg/day, through diet for 14 days; how it was run: as §1
[25] = tested on: Schistosoma mansoni; test: Antischistosomal activity against Schistosoma mansoni Puerto Rican infected mouse assessed as infected mouse at 349 mg/kg/day, through diet for 14 days; how it was run: as §1
[26] = tested on: Schistosoma mansoni; test: Antischistosomal activity against Schistosoma mansoni Puerto Rican infected mouse assessed as reduction in live schistosomes at 349 mg/kg/day, through diet for 14 days; conditions: 336 h; how it was run: as §1

Compound `CC1(c2ccc([N+](=O)[O-])cc2)NC(=O)NC1=O` (stereo unspecified) has an inhibition in vivo at 314 mg/kg/day [1] of 0% and an Activity [2] of 100%.

`CN1C(=O)NC(c2cc(Cl)c(Cl)cc2Cl)C1=O` (stereo unspecified) gave an inhibition in vivo at 265 mg/kg/day [3] of 83% and an Activity [4] of 33%.

With `O=C1[N-]C(=O)C(c2cc(Cl)c(Cl)cc2Cl)N1.[Na+]` (stereo unspecified) the Activity [5] was 100%, the inhibition in vivo at 100 mg/kg/day [6] was 76% and the inhibition in vivo at 269 mg/kg/day [7] was 65%. It also gave an Activity [8] of 100%, an Activity [9] of 100% and an inhibition in vivo at 200 mg/kg/day [10] of 86%.

Work on `O=C1NC(=O)C(c2c(Cl)cccc2Cl)N1` (stereo unspecified) yielded an inhibition in vivo at 347 mg/kg/day [11] of 2% and an Activity [12] of 100%.

In the case of `CC1(c2cc(Cl)c(Cl)cc2Cl)NC(=O)NC1=O` (stereo unspecified), the Activity [13] is reported as 66% and the inhibition in vivo at 297 mg/kg/day [14] is reported as 90%.

For `CN1C(=O)C(c2cc(Cl)c(Cl)cc2Cl)N(C)C1=O` (stereo unspecified), the Activity [15] was 83% and the inhibition in vivo at 336 mg/kg/day [16] was 88%.

Work on `O=C1NC(=O)C(c2ccc(Cl)c(Cl)c2)N1` (stereo unspecified) yielded an inhibition in vivo at 329 mg/kg/day [17] of 0% and an Activity [18] of 100%.

`O=C1NC(c2cc(Cl)c(Cl)cc2Cl)C(=O)N1CO` (stereo unspecified) gave an inhibition in vivo at 146 mg/kg/day [19] of 0% and an Activity [20] of 100%.

Work on `O=C1NCCN1c1ncc([N+](=O)[O-])s1` [NIRIDAZOLE] yielded an inhibition in vivo at 249 mg/kg/day [21] of 99% and an Activity [22] of 17%.

Work on `CN1C(=O)NC(=O)C1c1cc(Cl)c(Cl)cc1Cl` (stereo unspecified) yielded an inhibition in vivo at 396 mg/kg/day [23] of 71% and an Activity [24] of 83%.

With `Cc1cc(Cl)c(Cl)cc1C1(C)NC(=O)NC1=O` (stereo unspecified) the Activity [25] was 100% and the inhibition in vivo at 349 mg/kg/day [26] was 48%.
